{
  "source": "ChEMBL document CHEMBL3351385",
  "about": "“Synthesis and preliminary mechanistic evaluation of 5-(p-tolyl)-1-(quinolin-2-yl)pyrazole-3-carboxylic acid amides with potent antiproliferative activity on human cancer cell lines” (Eur J Med Chem, 2014)",
  "key": {"[1]": {"molecular_target": "Mitogen-activated protein kinase 11 (Homo sapiens) (UniProt Q15759)", "assay": "Inhibition of p38beta (unknown origin) assessed as remaining enzyme activity at 10 uM by radioactive [33P]-ATP filter binding assay"}, "[2]": {"molecular_target": "Serine/threonine-protein kinase pim-1 (Homo sapiens) (UniProt P11309)", "assay": "Inhibition of PIM1 (unknown origin) assessed as remaining enzyme activity at 10 uM by radioactive [33P]-ATP filter binding assay"}, "[3]": {"molecular_target": "Serine/threonine-protein kinase Nek2 (Homo sapiens) (UniProt P51955)", "assay": "Inhibition of NEK2A (unknown origin) assessed as remaining enzyme activity at 10 uM by radioactive [33P]-ATP filter binding assay"}, "[4]": {"molecular_target": "Serine/threonine-protein kinase 24 (Homo sapiens) (UniProt Q9Y6E0)", "assay": "Inhibition of MST3 (unknown origin) assessed as remaining enzyme activity at 10 uM by radioactive [33P]-ATP filter binding assay"}, "[5]": {"molecular_target": "Serine/threonine-protein kinase OSR1 (Homo sapiens) (UniProt O95747)", "sequence (O95747 2-527 limits assumed)": "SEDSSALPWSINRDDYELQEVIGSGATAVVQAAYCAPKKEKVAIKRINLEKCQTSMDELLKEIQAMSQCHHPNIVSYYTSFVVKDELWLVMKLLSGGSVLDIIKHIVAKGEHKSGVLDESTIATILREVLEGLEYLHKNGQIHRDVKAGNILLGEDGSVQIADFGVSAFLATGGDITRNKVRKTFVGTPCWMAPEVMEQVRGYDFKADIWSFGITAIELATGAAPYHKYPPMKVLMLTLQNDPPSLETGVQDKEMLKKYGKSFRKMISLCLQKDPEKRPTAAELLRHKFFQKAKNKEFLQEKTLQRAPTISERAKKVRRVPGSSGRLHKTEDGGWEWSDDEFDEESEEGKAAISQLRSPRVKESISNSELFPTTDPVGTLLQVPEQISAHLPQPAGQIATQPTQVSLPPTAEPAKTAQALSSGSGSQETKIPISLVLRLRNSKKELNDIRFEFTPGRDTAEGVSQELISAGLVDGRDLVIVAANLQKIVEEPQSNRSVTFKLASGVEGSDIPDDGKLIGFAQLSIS", "assay": "Inhibition of OSR1 (unknown origin) assessed as remaining enzyme activity at 10 uM by radioactive [33P]-ATP filter binding assay"}, "[6]": {"molecular_target": "Dual specificity mitogen-activated protein kinase kinase 6 (Homo sapiens) (UniProt P52564)", "assay": "Inhibition of MKK6 (unknown origin) assessed as remaining enzyme activity at 10 uM by radioactive [33P]-ATP filter binding assay"}, "[7]": {"molecular_target": "Ephrin type-B receptor 3 (Homo sapiens) (UniProt P54753)", "assay": "Inhibition of EPHB3 (unknown origin) assessed as remaining enzyme activity at 10 uM by radioactive [33P]-ATP filter binding assay", "outline": "(§1)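 A single 10 µM concentration was tested across a 140-kinase panel. Activity was measured by a radioactive 33P-ATP filter-binding assay run at the International Center for Kinase Profiling, University of Dundee.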"}, "[8]": {"molecular_target": "Serine/threonine-protein kinase SIK3 (Homo sapiens) (UniProt Q9Y2K2)", "assay": "Inhibition of SIK3 (unknown origin) assessed as remaining enzyme activity at 10 uM by radioactive [33P]-ATP filter binding assay"}, "[9]": {"molecular_target": "Ephrin type-A receptor 4 (Homo sapiens) (UniProt P54764)", "sequence (P54764 whole entry)": "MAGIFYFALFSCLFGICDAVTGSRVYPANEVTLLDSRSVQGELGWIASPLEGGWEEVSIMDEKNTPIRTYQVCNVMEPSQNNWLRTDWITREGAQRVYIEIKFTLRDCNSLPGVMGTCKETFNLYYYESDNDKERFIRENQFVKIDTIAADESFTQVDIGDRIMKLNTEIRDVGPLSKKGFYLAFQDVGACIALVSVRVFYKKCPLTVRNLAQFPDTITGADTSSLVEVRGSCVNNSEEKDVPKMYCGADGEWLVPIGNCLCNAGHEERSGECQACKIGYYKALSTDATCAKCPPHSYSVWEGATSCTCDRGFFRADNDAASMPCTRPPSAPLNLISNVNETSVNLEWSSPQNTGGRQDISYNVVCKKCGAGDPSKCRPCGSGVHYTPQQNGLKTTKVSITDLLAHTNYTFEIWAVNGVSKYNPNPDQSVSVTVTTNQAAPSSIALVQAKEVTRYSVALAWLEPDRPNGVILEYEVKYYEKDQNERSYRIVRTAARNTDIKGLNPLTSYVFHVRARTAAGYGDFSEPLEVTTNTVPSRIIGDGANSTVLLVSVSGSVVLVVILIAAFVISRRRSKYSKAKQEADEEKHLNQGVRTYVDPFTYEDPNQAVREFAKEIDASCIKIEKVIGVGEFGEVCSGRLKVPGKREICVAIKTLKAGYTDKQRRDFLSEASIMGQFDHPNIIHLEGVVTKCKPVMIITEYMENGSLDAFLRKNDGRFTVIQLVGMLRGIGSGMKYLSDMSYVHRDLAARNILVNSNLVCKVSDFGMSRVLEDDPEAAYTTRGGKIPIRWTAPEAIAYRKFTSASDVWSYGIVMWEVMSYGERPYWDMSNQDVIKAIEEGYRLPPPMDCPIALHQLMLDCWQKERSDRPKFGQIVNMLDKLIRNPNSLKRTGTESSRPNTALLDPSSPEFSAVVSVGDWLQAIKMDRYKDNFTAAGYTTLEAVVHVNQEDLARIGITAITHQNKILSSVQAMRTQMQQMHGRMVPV", "assay": "Inhibition of EPHA4 (unknown origin) assessed as remaining enzyme activity at 10 uM by radioactive [33P]-ATP filter binding assay", "outline": "as §1"}, "[10]": {"molecular_target": "Inhibitor of nuclear factor kappa-B kinase subunit beta (Homo sapiens) (UniProt O14920)", "sequence (O14920 whole entry)": "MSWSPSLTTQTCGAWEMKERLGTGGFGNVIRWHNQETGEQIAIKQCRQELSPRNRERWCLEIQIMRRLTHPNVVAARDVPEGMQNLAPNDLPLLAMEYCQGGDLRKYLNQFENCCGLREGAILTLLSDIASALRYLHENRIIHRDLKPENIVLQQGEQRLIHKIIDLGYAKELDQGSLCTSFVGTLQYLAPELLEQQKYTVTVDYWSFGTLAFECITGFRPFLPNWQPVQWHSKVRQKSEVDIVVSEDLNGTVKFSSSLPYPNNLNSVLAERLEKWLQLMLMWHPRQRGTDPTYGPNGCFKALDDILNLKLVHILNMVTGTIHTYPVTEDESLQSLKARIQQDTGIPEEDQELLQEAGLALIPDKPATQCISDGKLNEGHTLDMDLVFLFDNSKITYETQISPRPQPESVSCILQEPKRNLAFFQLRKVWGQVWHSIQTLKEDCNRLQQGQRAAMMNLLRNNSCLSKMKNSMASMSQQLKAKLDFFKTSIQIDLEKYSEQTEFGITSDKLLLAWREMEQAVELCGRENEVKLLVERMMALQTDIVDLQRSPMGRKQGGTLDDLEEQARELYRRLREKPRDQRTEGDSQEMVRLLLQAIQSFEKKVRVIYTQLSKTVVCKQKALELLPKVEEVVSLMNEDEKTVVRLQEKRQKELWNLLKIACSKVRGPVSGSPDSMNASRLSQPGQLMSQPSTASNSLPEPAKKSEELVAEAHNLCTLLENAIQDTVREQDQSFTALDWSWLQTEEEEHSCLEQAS", "assay": "Inhibition of IKKbeta (unknown origin) assessed as remaining enzyme activity at 10 uM by radioactive [33P]-ATP filter binding assay"}, "[11]": {"molecular_target": "Tyrosine-protein kinase Yes (Homo sapiens) (UniProt P07947)", "sequence (P07947 2-543 limits assumed)": "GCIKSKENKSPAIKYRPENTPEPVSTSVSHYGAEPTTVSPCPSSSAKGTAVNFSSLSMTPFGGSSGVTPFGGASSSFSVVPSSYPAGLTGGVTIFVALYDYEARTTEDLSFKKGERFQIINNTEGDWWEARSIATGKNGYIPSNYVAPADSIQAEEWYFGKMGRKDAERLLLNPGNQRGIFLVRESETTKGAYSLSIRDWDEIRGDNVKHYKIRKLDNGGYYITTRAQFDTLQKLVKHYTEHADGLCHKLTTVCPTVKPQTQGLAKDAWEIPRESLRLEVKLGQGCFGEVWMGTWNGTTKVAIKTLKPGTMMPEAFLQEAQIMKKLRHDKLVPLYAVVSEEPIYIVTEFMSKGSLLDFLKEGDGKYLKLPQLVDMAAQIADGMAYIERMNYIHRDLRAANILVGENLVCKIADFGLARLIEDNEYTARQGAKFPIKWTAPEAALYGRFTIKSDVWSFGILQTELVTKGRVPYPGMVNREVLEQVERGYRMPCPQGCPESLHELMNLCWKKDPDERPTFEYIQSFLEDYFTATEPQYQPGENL", "assay": "Inhibition of YES1 (unknown origin) assessed as remaining enzyme activity at 10 uM by radioactive [33P]-ATP filter binding assay"}, "[12]": {"molecular_target": "Serine/threonine-protein kinase TBK1 (Homo sapiens) (UniProt Q9UHD2)", "assay": "Inhibition of TBK1 (unknown origin) assessed as remaining enzyme activity at 10 uM by radioactive [33P]-ATP filter binding assay"}, "[13]": {"molecular_target": "Mitogen-activated protein kinase 3 (Homo sapiens) (UniProt P27361)", "assay": "Inhibition of ERK1 (unknown origin) assessed as remaining enzyme activity at 10 uM by radioactive [33P]-ATP filter binding assay", "outline": "as §1"}, "[14]": {"molecular_target": "Serine/threonine-protein kinase WNK1 (Homo sapiens) (UniProt Q9H4A3)", "assay": "Inhibition of WNK1 (unknown origin) assessed as remaining enzyme activity at 10 uM by radioactive [33P]-ATP filter binding assay"}, "[15]": {"molecular_target": "Serine/threonine-protein kinase MARK1 (Homo sapiens) (UniProt Q9P0L2)", "assay": "Inhibition of MARK1 (unknown origin) assessed as remaining enzyme activity at 10 uM by radioactive [33P]-ATP filter binding assay"}, "Tubulin (Homo sapiens)": {"molecular_target": "Tubulin (Homo sapiens) (UniProt P68371+Q9H4B7+P0DPH7+P68366+Q13509+Q71U36+P04350+Q3ZCM7+P07437+P68363+Q9BQE3+Q6PEY2+Q13885+Q9BVA1+Q9BUF5)", "assay": "Inhibition of tubulin polymerization (unknown origin)", "type": "protein-complex assay"}, "[16]": {"molecular_target": "Ephrin type-B receptor 4 (Homo sapiens) (UniProt P54760)", "assay": "Inhibition of EPHB4 (unknown origin) assessed as remaining enzyme activity at 10 uM by radioactive [33P]-ATP filter binding assay", "outline": "as §1"}, "Huh-7": {"test_system": "Huh-7", "assay": "Induction of cell death in human HuH7 cells assessed as induction of intracytoplasmic vacuoles at cytotoxic IC50 level after 72 hrs by inverted light microscopy", "type": "functional, cell-based", "outline": "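They were viewed under an inverted light microscope at 20× for death morphology, including intracytoplasmic vacuoles.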"}, "[17]": {"molecular_target": "Tyrosine-protein kinase Lck (Homo sapiens) (UniProt P06239)", "assay": "Inhibition of LCK (unknown origin) assessed as remaining enzyme activity at 10 uM by radioactive [33P]-ATP filter binding assay"}, "[18]": {"molecular_target": "Mitogen-activated protein kinase kinase kinase kinase 2 (Homo sapiens) (UniProt Q12851)", "sequence (Q12851 whole entry)": "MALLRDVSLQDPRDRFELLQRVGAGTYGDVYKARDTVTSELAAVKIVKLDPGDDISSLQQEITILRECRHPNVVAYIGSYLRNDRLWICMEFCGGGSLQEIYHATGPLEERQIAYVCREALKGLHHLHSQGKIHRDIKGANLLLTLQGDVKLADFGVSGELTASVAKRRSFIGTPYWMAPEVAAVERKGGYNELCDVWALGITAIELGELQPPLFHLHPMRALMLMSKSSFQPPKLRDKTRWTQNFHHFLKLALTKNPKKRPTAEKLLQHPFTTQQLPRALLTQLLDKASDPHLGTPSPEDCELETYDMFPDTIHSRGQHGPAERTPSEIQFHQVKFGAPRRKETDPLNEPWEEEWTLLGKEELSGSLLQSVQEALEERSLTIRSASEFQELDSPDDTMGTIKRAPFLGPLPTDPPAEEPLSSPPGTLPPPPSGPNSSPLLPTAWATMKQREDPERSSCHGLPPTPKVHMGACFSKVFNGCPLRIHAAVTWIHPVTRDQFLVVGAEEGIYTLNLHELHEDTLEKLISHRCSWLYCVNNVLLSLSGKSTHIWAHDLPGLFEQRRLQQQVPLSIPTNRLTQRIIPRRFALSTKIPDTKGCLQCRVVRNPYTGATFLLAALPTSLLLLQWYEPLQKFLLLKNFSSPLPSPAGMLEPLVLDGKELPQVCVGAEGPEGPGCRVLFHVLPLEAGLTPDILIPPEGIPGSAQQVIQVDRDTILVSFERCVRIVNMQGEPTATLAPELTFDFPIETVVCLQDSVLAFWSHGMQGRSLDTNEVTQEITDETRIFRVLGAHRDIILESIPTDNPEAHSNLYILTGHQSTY", "assay": "Inhibition of GCK (unknown origin) assessed as remaining enzyme activity at 10 uM by radioactive [33P]-ATP filter binding assay"}, "[19]": {"assay": "Induction of cell cycle arrest in human Mahlavu cells assessed as accumulation at G2/M phase at cytotoxic IC50 level after 48 hrs by propidium iodide staining based FACS method", "type": "functional"}, "[20]": {"molecular_target": "Serine/threonine-protein kinase BRSK1 (Homo sapiens) (UniProt Q8TDC3)", "sequence (Q8TDC3 whole entry)": "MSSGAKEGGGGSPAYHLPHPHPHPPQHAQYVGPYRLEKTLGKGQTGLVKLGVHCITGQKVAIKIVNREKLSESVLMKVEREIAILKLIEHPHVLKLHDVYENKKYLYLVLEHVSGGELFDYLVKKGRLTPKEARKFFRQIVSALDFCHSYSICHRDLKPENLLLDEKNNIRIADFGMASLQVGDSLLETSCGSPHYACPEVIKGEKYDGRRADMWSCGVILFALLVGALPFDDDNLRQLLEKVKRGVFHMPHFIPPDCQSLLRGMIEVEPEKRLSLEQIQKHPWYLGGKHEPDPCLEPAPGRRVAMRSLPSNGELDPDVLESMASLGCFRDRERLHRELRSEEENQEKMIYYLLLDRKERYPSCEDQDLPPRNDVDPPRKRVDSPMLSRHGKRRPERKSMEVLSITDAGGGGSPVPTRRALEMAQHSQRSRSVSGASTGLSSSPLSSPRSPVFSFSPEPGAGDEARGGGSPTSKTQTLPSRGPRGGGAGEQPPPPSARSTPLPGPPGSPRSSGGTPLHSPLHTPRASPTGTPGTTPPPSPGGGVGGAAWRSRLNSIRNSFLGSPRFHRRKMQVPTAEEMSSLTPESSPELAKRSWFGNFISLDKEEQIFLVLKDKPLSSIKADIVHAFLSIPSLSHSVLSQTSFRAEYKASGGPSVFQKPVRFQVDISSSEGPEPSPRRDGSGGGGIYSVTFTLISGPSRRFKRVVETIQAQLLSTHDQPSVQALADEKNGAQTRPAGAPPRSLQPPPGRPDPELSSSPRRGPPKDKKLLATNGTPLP", "assay": "Inhibition of BRSK1 (unknown origin) assessed as remaining enzyme activity at 10 uM by radioactive [33P]-ATP filter binding assay", "outline": "as §1"}, "[21]": {"molecular_target": "Interleukin-1 receptor-associated kinase 1 (Homo sapiens) (UniProt P51617)", "assay": "Inhibition of IRAK1 (unknown origin) assessed as remaining enzyme activity at 10 uM by radioactive [33P]-ATP filter binding assay"}, "[22]": {"molecular_target": "Casein kinase I isoform gamma-2 (Homo sapiens) (UniProt P78368)", "sequence (P78368 whole entry, looked up, canonical isoform)": "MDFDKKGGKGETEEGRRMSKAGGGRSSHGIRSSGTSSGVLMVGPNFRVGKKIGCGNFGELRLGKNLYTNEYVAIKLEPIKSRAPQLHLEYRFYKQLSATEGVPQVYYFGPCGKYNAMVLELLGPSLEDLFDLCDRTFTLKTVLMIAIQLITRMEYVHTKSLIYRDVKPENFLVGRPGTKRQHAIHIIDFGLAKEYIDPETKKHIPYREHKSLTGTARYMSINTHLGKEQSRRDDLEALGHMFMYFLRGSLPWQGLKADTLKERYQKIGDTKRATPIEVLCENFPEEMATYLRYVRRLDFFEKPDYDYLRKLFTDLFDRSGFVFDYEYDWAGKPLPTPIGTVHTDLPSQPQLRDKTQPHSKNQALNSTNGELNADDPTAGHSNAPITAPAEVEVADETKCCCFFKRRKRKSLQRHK", "assay": "Inhibition of CK1gamma2 (unknown origin) assessed as remaining enzyme activity at 10 uM by radioactive [33P]-ATP filter binding assay", "outline": "as §1"}, "[23]": {"assay": "Induction of cell cycle arrest in human Mahlavu cells assessed as accumulation at G0/G1 phase at cytotoxic IC50 level after 48 hrs by propidium iodide staining based FACS method", "type": "functional"}, "[24]": {"molecular_target": "Serine/threonine-protein kinase PAK 6 (Homo sapiens) (UniProt Q9NQU5)", "assay": "Inhibition of PAK6 (unknown origin) assessed as remaining enzyme activity at 10 uM by radioactive [33P]-ATP filter binding assay"}, "[25]": {"molecular_target": "Testis-specific serine/threonine-protein kinase 1 (Homo sapiens) (UniProt Q9BXA7)", "assay": "Inhibition of TSSK1 (unknown origin) assessed as remaining enzyme activity at 10 uM by radioactive [33P]-ATP filter binding assay"}, "[26]": {"molecular_target": "Serine/threonine-protein kinase SIK2 (Homo sapiens) (UniProt Q9H0K1)", "assay": "Inhibition of SIK2 (unknown origin) assessed as remaining enzyme activity at 10 uM by radioactive [33P]-ATP filter binding assay"}, "[27]": {"molecular_target": "Homeodomain-interacting protein kinase 2 (Homo sapiens) (UniProt Q9H2X6)", "assay": "Inhibition of HIPK2 (unknown origin) assessed as remaining enzyme activity at 10 uM by radioactive [33P]-ATP filter binding assay"}},
  "note": "Active and inactive are the calls of the source. The calls are words filed in the database; no cut-off is given here.",
  "data": [
    {"compound": "Cc1ccc(-c2cc(C(=O)Nc3ccnc(Cl)c3)nn2-c2ccc3ccccc3n2)cc1", "values": [
      {"measurement": "Activity", "setting": "[1]", "value": 107, "unit": "%"},
      {"measurement": "Activity", "setting": "[2]", "value": 118, "unit": "%"},
      {"measurement": "Activity", "setting": "[3]", "value": 90, "unit": "%"},
      {"measurement": "Activity", "setting": "[4]", "value": 106, "unit": "%"},
      {"measurement": "Activity", "setting": "[5]", "value": 111, "unit": "%"},
      {"measurement": "Activity", "setting": "[6]", "value": 99, "unit": "%"},
      {"measurement": "Activity", "setting": "[7]", "value": 109, "unit": "%"},
      {"measurement": "Activity", "setting": "[8]", "value": 81, "unit": "%"},
      {"measurement": "Activity", "setting": "[9]", "value": 125, "unit": "%"},
      {"measurement": "Activity", "setting": "[10]", "value": 70, "unit": "%"},
      {"measurement": "Activity", "setting": "[11]", "value": 108, "unit": "%"},
      {"measurement": "Activity", "setting": "[12]", "value": 93, "unit": "%"},
      {"measurement": "Activity", "setting": "[13]", "value": 103, "unit": "%"},
      {"measurement": "Activity", "setting": "[14]", "value": 106, "unit": "%"},
      {"measurement": "Activity", "setting": "[15]", "value": 99, "unit": "%"},
      {"measurement": "inhibition", "setting": "Tubulin (Homo sapiens)", "value": "inactive"},
      {"measurement": "Activity", "setting": "[16]", "value": 125, "unit": "%"},
      {"measurement": "Activity", "setting": "Huh-7", "value": "Active"},
      {"measurement": "Activity", "setting": "[17]", "value": 99, "unit": "%"},
      {"measurement": "Activity", "setting": "[18]", "value": 112, "unit": "%"},
      {"measurement": "Activity", "setting": "[19]", "value": 19.9, "unit": "%"},
      {"measurement": "Activity", "setting": "[20]", "value": 108, "unit": "%"},
      {"measurement": "Activity", "setting": "[21]", "value": 109, "unit": "%"},
      {"measurement": "Activity", "setting": "[22]", "value": 99, "unit": "%"},
      {"measurement": "Activity", "setting": "[23]", "value": 58.7, "unit": "%"},
      {"measurement": "Activity", "setting": "[24]", "value": 104, "unit": "%"},
      {"measurement": "Activity", "setting": "[25]", "value": 90, "unit": "%"},
      {"measurement": "Activity", "setting": "[26]", "value": 106, "unit": "%"},
      {"measurement": "Activity", "setting": "[27]", "value": 124, "unit": "%"}
    ]}
  ]
}
